In ChEMBL document CHEMBL1153851, “(+/-)-3,4-Dihydroxy-8,9-methylenedioxypterocarpan and derivatives: cytotoxic effect on human leukemia cell lines” (Eur J Med Chem, 2009):

How the values were obtained:
[1] = test system: K562; test: Cytotoxicity against human K562 cells assessed as cell viability after 72 hrs by MTT assay; assay type: functional, cell-based; details: K562, 72 h
Outline: (§1)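 Cells were kept in RPMI 1640 with 5 × 10^-5 M β-mercaptoethanol, 25 mM Hepes (pH 7.4) and 10% heat-inactivated FCS. Daudi received 20% FCS, and Lucena I received 60 nM vincristine to maintain resistance. Cells were seeded at 2 × 10⁴ cells/mL with compound (0.1–50) for 72 h at 37 °C, 5% CO₂. MTT (5 mg/mL stock) was added for 3 h, formazan was dissolved in DMSO, and A490 was read. Triplicate points; mean of ≥3 experiments.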

[2] = Cytotoxicity against human K562-Lucena 1 cells assessed as cell viability after 72 hrs by MTT assay; assay type: functional, cell-based; details: K562-Lucena 1, 72 h; outline: as §1
[3] = test system: HL-60; test: Cytotoxicity against human HL60 cells assessed as cell viability after 72 hrs by MTT assay; assay type: functional, cell-based; details: HL-60, 72 h; outline: as §1
[4] = test system: Jurkat; test: Cytotoxicity against human Jurkat cells assessed as cell viability after 72 hrs by MTT assay; assay type: functional, cell-based; outline: as §1
[5] = test system: Daudi; test: Cytotoxicity against human Daudi cells assessed as cell viability after 72 hrs by MTT assay; assay type: functional, cell-based; outline: as §1
[6] = Toxicity against PHA-activated human peripheral lymphocytes assessed as cell viability after 72 hrs by MTT assay; assay type: cell-based, Lymphocyte
Outline: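 PBMC from healthy-volunteer heparinized blood were isolated by Ficoll-Hypaque gradient and resuspended at 10⁶ cells/mL in supplemented RPMI 1640. They were stimulated with PHA and exposed to compound at 2.5–10 µM for 72 h. Controls received diluent without PHA. Viability was read by MTT. Triplicate points; mean ± SD of ≥3 experiments.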

Row | SMILES | IC50 [1] [µM] | IC50 [2] [µM] | IC50 [3] [µM] | IC50 [4] [µM] | IC50 [5] [µM] | IC50 at 72 h [6] [µM]
1 | COc1cc2c(cc1O)[C@H]1COc3c(ccc(O)c3O)[C@H]1O2 (racemic) | > 10 | > 20 | 6.4 | – | – | –
2 | Oc1ccc2c(c1O)OC[C@@H]1c3cc4c(cc3O[C@H]21)OCO4 | 3 | 3.7 | 2.1 | 7.6 | 2.8 | –
3 | O=C1C=CC2=C(OC[C@@H]3c4cc5c(cc4O[C@H]23)OCO5)C1=O (racemic) | – | – | – | – | 0.9 | 2.4
4 | Oc1ccc2c(c1)OC[C@@H]1c3cc4c(cc3O[C@H]21)OCO4 [(+)-MAACKIAIN] | > 50 | > 50 | > 50 | – | – | –
5 | Oc1cc2c(cc1O)[C@@H]1Oc3cc4c(cc3[C@@H]1CO2)OCO4 | > 20 | > 50 | > 20 | – | – | –
